UBC13 inh: UBC13 polyubiquitin chain formation inhibitors, primary screen, biochemical, TR-FRET, uHTS. Ubiquitin-conjugating enzyme E2 N (Homo sapiens), P61088. inhibition, % at 20 µM. actives 0.47% (n = 330,000); in the data active = inhibition above about 45%, passing the limit was not always enough
MEKK3 PB1 HTS: modulators of MEKK3-MEK5 PB1 binding, primary screen, biochemical, wildtype MEKK3, multiplex bead flow cytometry, Alexa488-MEK5; bead-based flow cytometry, Alexa488-MEK5 binding to MEKK3; actives lie on both sides; 0 = blocked by unlabeled MEK5, 100 = vehicle; binding response (% of control), % at 10 µM; actives 1.4% (n = 290,000); AID 1529, 2009;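 active = binding response more than 3 SD above or below the average of its plate-row segment, actives on both sides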;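 also: Alexa488 bead fluorescence after subtracting the streptavidin-only scavenger bead signal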
MEKK2 WT-MEK5: modulators of MEK5 binding to wildtype MEKK2, primary screen, biochemical, multiplex bead flow cytometry, Alexa488-MEK5; Alexa488-MEK5 binding to MEKK2 WT; actives lie on both sides; binding response (% of control), % at 10 µM; Mitogen-activated protein kinase kinase kinase 2 (Homo sapiens), Q9Y2U5; actives 1.1% (n = 290,000); in the data active = binding response below about 67% or above about 130%
DSG3 Ab inh: inhibitors of pemphigus antibody binding to DSG3, primary screen, biochemical, bead-based, flow cytometry, scFv-GFP; Desmoglein-3 (Homo sapiens), P32926; DSG3-coupled beads, scFv-anti-DSG3-GFP binding; stronger effect = lower value; binding (percent of control), % at 10 µM; actives 0.48% (n = 310,000); AID 588358, 2011;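 active = binding more than 3 SD below its plate's average and above zero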;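 also: hits lower antibody fragment binding to DSG3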
MEKK2 mut-MEK5: MEK5 binding signal on mutant MEKK2 PB1, primary screen, biochemical, multiplex bead flow cytometry, Alexa488-MEK5; Alexa488-MEK5 binding to MEKK2 mutant; percent response, % at 10 µM; actives 0.35% (n = 290,000); AID 1530, 2009; in the data active = percent response above about 24%, passing the limit was not always enough
Apaf1 inhib: inhibitors of human Apaf-1 apoptosome, primary screen, biochemical, DEVD-Rh110 fluorescence, uHTS; reconstituted apoptosome caspase-3 activity; inhibition, % at 20 µM; actives 0.71% (n = 330,000); AID 489030, 2010; active = inhibition of at least 40% at 20 µM;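 also: plate controls were DMSO wells for no effect and DEVD-CHO caspase inhibitor wells for full effect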
Target sequence (O14727 whole entry, looked up): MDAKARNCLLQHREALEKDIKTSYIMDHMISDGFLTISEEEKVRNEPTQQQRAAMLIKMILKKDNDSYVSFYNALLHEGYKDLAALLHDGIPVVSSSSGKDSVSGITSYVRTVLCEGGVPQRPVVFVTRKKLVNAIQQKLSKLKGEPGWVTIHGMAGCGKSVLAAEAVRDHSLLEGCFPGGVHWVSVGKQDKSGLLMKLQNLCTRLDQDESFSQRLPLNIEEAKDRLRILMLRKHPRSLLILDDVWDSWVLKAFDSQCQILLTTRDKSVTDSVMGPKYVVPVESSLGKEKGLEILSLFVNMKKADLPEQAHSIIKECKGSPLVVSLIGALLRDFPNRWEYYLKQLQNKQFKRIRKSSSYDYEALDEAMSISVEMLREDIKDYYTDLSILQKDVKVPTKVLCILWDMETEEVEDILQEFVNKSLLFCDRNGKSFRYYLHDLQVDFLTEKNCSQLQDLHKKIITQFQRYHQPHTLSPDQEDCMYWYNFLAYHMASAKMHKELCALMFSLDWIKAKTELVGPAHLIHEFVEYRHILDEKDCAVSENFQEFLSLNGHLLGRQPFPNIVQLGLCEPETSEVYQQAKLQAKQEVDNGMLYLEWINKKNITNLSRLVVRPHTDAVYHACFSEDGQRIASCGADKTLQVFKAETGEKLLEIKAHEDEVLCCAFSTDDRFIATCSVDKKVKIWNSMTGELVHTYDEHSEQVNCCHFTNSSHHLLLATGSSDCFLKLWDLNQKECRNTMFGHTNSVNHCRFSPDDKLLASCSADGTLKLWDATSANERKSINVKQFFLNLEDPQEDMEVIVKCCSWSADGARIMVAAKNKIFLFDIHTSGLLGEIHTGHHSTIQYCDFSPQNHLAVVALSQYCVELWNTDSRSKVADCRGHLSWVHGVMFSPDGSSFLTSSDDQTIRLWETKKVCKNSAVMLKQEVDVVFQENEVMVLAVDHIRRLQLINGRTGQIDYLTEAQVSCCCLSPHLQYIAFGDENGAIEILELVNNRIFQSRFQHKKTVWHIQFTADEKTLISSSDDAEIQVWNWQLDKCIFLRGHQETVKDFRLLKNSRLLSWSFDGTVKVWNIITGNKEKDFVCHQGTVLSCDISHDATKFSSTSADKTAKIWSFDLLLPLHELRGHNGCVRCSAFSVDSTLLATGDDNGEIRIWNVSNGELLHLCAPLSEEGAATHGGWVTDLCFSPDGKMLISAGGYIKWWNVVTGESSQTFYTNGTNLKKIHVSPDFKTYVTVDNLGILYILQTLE
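Assay system: Apoptosome proteins | Medium: pH 7.5 Hepes buffer with CHAPS, BSA, DTT | Also added: Cytochrome c and DEVD-Rh110 substrate | Times: 30 min plus 50 min, RT | Detection: Rhodamine 110 fluorescence at Ex 480/Em 540 nm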
MEKK2wt confirm: modulators of MEK5 binding to wildtype MEKK2, confirmation, biochemical, single concentration, multiplex bead flow cytometry; shares compounds with MEKK3 PB1 HTS; actives 2.4% (n = 5,900); Alexa488-MEK5 binding to MEKK2 WT; actives lie on both sides; binding response (% of control), % at 10 µM; AID 1892, 2009; in the data active = binding response below about 16% or above about 210%; inactive = in between
MEKK2mut-MEK5: mutant MEKK2 PB1-MEK5 binding signal retest – biochemical, single concentration, multiplex bead flow cytometry, confirmation. shares compounds with MEKK3 PB1 HTS. Alexa488-MEK5 binding to MEKK2 mutant. percent response, % at 10 µM. actives 2% (n = 5,900). AID 1893, 2009; in the data active = percent response mostly above about 71%, no sharp cut-off; inactive = mostly below about 38%;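 also: higher means compound restores mutant binding toward wildtype level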
MEKK3 confirm: MEKK3 wild-type PB1 binding to MEK5, inhibitors, confirmation, biochemical, bead multiplex flow cytometry, single concentration, wildtype. shares compounds with MEKK3 PB1 HTS. Alexa488-MEK5 binding to MEKK3; stronger effect = lower value. binding response (% of control), % at 10 µM. actives 1.8% (n = 5,900). AID 1894, 2009;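 active = binding response below 72% of control, or above a set upper limit, though filed actives all read lower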;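 also: 100% = DMSO only wells and 0% = binding blocked by excess unlabeled MEK5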
* marks the source's active call; other numbers are inactive results; nt = not tested or not shown; ! = not confirmed by another sample; [ ] = remark or other dose. Compounds with a hit are over-represented: about 3.2% of the library has one in this group of screens.

SMILES	UBC13 inh	MEKK3 PB1 HTS	MEKK2 WT-MEK5	DSG3 Ab inh	MEKK2 mut-MEK5	Apaf1 inhib	MEKK2wt confirm	MEKK2mut-MEK5	MEKK3 confirm
CC(C)(O)c1[nH]c2cc(F)ccc2c1C(C)(C)O	nt	100	95	101	-5	nt	nt	nt	nt
CC(C)CC(C(=O)O)N1C(=O)C2C3C=CC(C2C1=O)C1C(=O)N(C(CC(C)C)C(=O)O)C(=O)C31 (stereo unspecified)	-6	102	103	103	-3	-11	nt	nt	nt
CCCCC(CC)Cn1c(O)c(/C=C2\C=NN=C2c2ccccc2)sc1=S (stereo unspecified)	-8	136*	103	106	0	3	108	-1	102
COC(=O)C1=NN(c2ccc(Cl)cc2)C2C(=O)N(c3ccccc3OC)C(=O)C12 (stereo unspecified)	2	143*	101	102	-1	11	104	-2	107
CC(=O)Nc1ccccc1C(=O)C(=O)Nc1cccc(C(=O)NCc2ccc(C)cc2)c1	10	134*	108	nt	1	-5	96	-2	100
c1ccc2c(c1)OC(CCCN1CCCCC1)c1ccccc1S2 (stereo unspecified)	27	106	141*	nt	27*	19	138	21	107
COc1cc(C)ccc1OCCOCCOc1cc(C)c(C)cc1Br	0	134*	106	98	0	15	104	10	103
O=C(/C=C/c1ccco1)Nc1ccc(-c2nc3ccccc3[nH]2)cc1	nt	35*[inhibitor]	47*[inhibitor]	92	-5	nt	76	-18	79
C/C(=N\Nc1nc2ccccc2[nH]1)c1cc2ccccc2o1	4	137*	140*	99	6	15	127	10	99
O=C1CCC([N+](=O)[O-])C(c2cc3c(cc2Br)OCO3)N1 (stereo unspecified)	-3	156*	108	97	2	-7	124	8	113
COc1cc(OC)cc(-c2c(-c3cccs3)c3cc(-c4ccn[nH]4)ccc3n2C)c1	13	nt	nt	102	nt	20	nt	nt	nt
COc1ccc(S(=O)(=O)c2ccc(O)cc2)cc1	6	99	103	98	3	0	nt	nt	nt
Cc1nnc(NN)n(N)c1=O	-4	105	100	107	4	-13	nt	nt	nt
COc1ccc(NC(=O)Cn2cnc3ccccc3c2=O)cc1OC	4	97	98	98	-1	-14	nt	nt	nt
CC(=O)c1cccc(N(C(=O)c2cnccn2)C(C(=O)NCc2ccccc2)c2ccco2)c1 (stereo unspecified)	0	124*	118	108	9	-1	100	5	97
CCC(=O)NNC(=S)NC(=O)c1ccc(C)cc1	1	98	93	101	-11	-10	nt	nt	nt
Cc1ccc(S(=O)(=O)CCC(=O)OCC(=O)N(C)c2ccccc2)cc1	nt	nt	nt	110	nt	nt	nt	nt	nt
COc1cccc(C(=O)N[C@@H](C)C(=O)N2CCC3(CC2)NCCc2[nH]cnc23)c1	-2	102	101	nt	1	6	nt	nt	nt
C/C(=N\NC(=O)c1cc(O)cc(O)c1)c1ccc(NC(=O)Cc2ccccc2)cc1	30	71*[inhibitor]	68*[inhibitor]	nt	-7	8	63	-17	70*
Cn1cccc1C(=O)OCc1cc(-c2ccco2)on1	-14	nt	nt	nt	nt	4	nt	nt	nt
Cc1ccccc1OCCCC(=O)Nc1ccc(Br)cc1	-1	0.0*[inhibitor]	0.0*[inhibitor]	119	-21	2	112	8	109
CN(c1ccccc1)c1nc(N2CCCC2)nc(-n2ccnc2)n1	-3	116	134*	120	15	12	104	1	102
CCOc1ccccc1NC(=O)C(OC(=O)c1ccccc1)c1ccccc1 (stereo unspecified)	40	130*	106	106	1	22	95	-5	100
CN(C(=O)c1ccc(NC(=O)Cc2cccc(NC(=O)C3CCCN(C(=O)C4CCCC4)C3)c2)cc1)C1CCCC1 (stereo unspecified)	2	nt	nt	108	nt	16	nt	nt	nt
COc1cc(/C=C2\SC(=S)N(CC(=O)Nc3ccccn3)C2=O)cc(OC)c1OC	1	99	85	92	2	-10	nt	nt	nt
SMILES	UBC13 inh	MEKK3 PB1 HTS	MEKK2 WT-MEK5	DSG3 Ab inh	MEKK2 mut-MEK5	Apaf1 inhib	MEKK2wt confirm	MEKK2mut-MEK5	MEKK3 confirm
CC(=O)Nc1ccc(/C(C)=N/NS(=O)(=O)c2ccccc2)cc1	-4	128*	107	99	0	8	108	5	106
Cc1ncc(CO)c(/C=N/NC(=S)Nc2cccc(Cl)c2)c1O	22	101	93	93	-1	-8	nt	nt	nt
CC(C)CN(C(=O)c1cccc(S(=O)(=O)N2CCN(C)CC2)c1)C1CCS(=O)(=O)C1 (stereo unspecified)	-5	nt	nt	99	nt	-7	nt	nt	nt
Cc1nc2c(cc1C(=O)N/N=C/c1ccc([N+](=O)[O-])cc1)c(=O)n(C)c(=O)n2C	-2	135*	108	-7.8*	1	-2	105	12	111
Cc1ccc(OCC(O)Cn2c(=N)n(Cc3ccccc3)c3ccccc32)cc1 (stereo unspecified)	19	106	140*	115	6	2	120	8	99
O=[N+]([O-])c1cccc(N/N=C/c2cc([N+](=O)[O-])ccc2O)c1	-34	139*	115	106	5	14	95	-2	96
Cc1[nH]c2ccccc2c1C(=O)COC(=O)Cn1cnc2ccccc21	-2	102	120	83	55*	-9	107	7	103
Cc1ccc(NC(=O)Cn2nc(-c3ccccc3)nc2-c2ccccc2)c(C)c1	-8	150*	108	106	1	2	105	7	104
COc1ccc(C(=O)Nc2ccc(NC(=O)c3cccs3)cc2)cc1Cl	-13	130*	103	88	0	-17	96	-2	101
CCC(=O)Nc1cccc(C2=NOC3(C2)C[C@@H](C(N)=O)N(C(=O)c2ccccc2C(=O)c2ccccc2)C3)c1 (stereo partly specified)	-8	92	93	105	8	3	nt	nt	nt
O=C(NCC1CCCO1)C1CCCN1C(=O)Nc1ccc(Cl)c(Cl)c1 (stereo unspecified)	-7	4.0*[inhibitor]	5.0*[inhibitor]	102	-46	3	101	4	100
